Results published in the M2OR odorant receptor database.

Experiments:
Conditions in all cases: stereoisomer not certain
[1] = target: T1, OR5AN1 (Homo sapiens) (UniProt Q8NGI8)
T1 sequence (whole entry): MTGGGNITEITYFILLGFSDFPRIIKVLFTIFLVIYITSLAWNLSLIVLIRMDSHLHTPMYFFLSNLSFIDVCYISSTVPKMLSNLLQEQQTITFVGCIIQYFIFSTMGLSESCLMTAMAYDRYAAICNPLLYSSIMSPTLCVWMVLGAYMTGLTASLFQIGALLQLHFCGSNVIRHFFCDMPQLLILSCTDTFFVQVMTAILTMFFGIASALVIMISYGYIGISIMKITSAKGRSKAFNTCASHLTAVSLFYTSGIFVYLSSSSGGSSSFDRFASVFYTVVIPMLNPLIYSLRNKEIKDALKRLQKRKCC
Outline: (§1)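 Whether a receptor–molecule pair is responsive (active) rests on the original authors' judgment that its measured signal was statistically different from baseline. Pairs without that judgment are non-responsive (inactive). Sources used varied assay methods, commonly transient luciferase assays in mammalian cell lines.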

[2] = target: OR52Z1P (Homo sapiens) (UniProt P0C646)
Outline: as §1

[3] = target: OR56A1 (Homo sapiens) (UniProt Q8NGH5)
Outline: as §1

[4] = target: OR56A3 (Homo sapiens) (UniProt Q8NH54)
Outline: as §1

[5] = target: OR56A4 (Homo sapiens) (UniProt Q8NGH8)
Outline: as §1

[6] = target: OR56A5 (Homo sapiens) (UniProt P0C7T3)
Outline: as §1

[7] = target: OR56B1 (Homo sapiens) (UniProt Q8NGI3)
Outline: as §1

[8] = target: OR56B4 (Homo sapiens) (UniProt Q8NH76)
Outline: as §1

[9] = target: OR5A1 (Homo sapiens) (UniProt Q8NGJ0)
Outline: as §1

[10] = target: OR5A2 (Homo sapiens) (UniProt Q8NGI9)
Outline: as §1

[11] = target: OR5AC1 (Homo sapiens) (UniProt P0C628)
Outline: as §1

[12] = target: T2, OR5AC2 (Homo sapiens) (UniProt Q9NZP5)
T2 sequence (whole entry): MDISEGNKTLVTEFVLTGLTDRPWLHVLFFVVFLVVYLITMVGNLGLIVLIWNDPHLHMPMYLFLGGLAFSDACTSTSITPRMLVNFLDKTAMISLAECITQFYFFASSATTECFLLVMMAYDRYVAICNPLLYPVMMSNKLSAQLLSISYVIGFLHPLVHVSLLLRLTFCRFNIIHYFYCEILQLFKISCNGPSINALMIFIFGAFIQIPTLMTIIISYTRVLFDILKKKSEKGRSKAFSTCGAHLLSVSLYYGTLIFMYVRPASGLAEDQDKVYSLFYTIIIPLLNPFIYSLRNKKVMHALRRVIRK
Outline: as §1

[13] = target: OR5AK2 (Homo sapiens) (UniProt Q8NH90)
Outline: as §1

[14] = target: OR5AL1 (Homo sapiens) (UniProt P0C617)
Outline: as §1

[15] = target: OR5AP2 (Homo sapiens) (UniProt Q8NGF4)
Outline: as §1

[16] = target: OR5AR1 (Homo sapiens) (UniProt Q8NGP9)
Outline: as §1

[17] = target: OR5AS1 (Homo sapiens) (UniProt Q8N127)
Outline: as §1

[18] = target: OR5AU1 (Homo sapiens) (UniProt Q8NGC0)
Outline: as §1

[19] = target: OR5B12 (Homo sapiens) (UniProt Q96R08)
Outline: as §1

[20] = test system: OR5A1 D183N
Outline: as §1

Measured: odorant receptor agonist call;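 note: active if original authors judged signal statistically different from baseline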

Chain of OR5A2 (Homo sapiens) (Q8NGI9 whole entry): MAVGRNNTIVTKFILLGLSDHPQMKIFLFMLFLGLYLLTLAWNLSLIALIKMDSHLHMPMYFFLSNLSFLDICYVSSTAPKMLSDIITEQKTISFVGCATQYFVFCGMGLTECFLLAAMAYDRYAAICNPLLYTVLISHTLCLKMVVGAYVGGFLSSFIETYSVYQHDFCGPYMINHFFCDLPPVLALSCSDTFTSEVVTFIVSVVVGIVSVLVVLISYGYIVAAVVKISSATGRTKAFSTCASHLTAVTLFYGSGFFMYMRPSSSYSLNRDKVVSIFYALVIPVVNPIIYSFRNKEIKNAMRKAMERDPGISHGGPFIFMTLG
Chain of OR56B1 (Homo sapiens) (Q8NGI3 whole entry): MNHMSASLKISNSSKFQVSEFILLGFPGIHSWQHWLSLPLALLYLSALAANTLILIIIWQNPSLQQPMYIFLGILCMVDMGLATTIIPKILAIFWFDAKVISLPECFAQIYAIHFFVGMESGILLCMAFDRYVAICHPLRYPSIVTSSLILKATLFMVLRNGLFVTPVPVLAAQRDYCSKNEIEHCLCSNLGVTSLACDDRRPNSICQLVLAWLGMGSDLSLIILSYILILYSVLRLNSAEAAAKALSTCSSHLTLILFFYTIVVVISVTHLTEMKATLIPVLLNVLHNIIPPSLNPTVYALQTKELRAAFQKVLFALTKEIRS
Chain of OR56A5 (Homo sapiens) (P0C7T3 whole entry): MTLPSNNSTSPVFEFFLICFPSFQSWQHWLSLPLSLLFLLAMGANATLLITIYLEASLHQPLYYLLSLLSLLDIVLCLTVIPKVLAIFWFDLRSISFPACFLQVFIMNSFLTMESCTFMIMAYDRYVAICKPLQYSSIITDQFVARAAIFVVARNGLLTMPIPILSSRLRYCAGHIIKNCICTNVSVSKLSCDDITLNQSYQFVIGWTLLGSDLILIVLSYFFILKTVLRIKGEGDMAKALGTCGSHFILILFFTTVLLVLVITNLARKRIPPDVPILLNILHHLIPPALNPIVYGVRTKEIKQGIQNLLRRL
Chain of OR5AK2 (Homo sapiens) (Q8NH90 whole entry): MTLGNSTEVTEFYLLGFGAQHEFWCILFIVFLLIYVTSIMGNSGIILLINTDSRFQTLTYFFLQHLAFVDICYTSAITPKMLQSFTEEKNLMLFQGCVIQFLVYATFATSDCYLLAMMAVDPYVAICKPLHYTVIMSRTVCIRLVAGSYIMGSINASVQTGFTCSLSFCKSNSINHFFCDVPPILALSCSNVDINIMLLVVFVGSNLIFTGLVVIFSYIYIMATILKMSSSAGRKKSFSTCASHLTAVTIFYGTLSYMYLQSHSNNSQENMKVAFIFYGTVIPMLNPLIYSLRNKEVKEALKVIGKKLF
Chain of OR5AR1 (Homo sapiens) (Q8NGP9 whole entry): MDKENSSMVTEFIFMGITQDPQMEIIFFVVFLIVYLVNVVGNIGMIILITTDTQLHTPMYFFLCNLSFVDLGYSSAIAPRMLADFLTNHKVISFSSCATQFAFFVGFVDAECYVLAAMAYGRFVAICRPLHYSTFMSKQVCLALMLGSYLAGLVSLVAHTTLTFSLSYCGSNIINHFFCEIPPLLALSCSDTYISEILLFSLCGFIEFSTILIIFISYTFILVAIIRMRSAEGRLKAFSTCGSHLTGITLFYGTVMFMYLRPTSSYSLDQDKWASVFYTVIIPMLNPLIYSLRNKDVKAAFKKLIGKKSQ
Chain of OR5AS1 (Homo sapiens) (Q8N127 whole entry): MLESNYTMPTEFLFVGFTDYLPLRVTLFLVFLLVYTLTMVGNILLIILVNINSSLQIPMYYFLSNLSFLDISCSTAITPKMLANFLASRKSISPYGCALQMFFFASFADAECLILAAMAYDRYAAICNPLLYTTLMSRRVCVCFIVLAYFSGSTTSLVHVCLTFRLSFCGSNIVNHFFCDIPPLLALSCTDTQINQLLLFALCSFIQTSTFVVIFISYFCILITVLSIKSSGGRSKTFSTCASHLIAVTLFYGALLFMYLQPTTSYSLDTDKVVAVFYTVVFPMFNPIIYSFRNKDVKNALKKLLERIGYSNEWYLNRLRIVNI
Chain of OR5AU1 (Homo sapiens) (Q8NGC0 whole entry): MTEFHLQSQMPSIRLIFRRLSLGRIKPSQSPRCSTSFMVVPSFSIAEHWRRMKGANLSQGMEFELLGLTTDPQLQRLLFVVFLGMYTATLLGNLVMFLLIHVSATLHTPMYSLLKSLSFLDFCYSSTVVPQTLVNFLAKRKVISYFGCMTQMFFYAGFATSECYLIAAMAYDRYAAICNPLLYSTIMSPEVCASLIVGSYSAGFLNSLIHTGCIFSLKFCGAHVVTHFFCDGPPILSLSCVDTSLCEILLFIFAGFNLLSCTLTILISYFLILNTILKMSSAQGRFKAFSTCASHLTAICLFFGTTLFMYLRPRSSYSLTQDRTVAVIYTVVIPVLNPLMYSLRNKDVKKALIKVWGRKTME
Chain of OR56A1 (Homo sapiens) (Q8NGH5 whole entry): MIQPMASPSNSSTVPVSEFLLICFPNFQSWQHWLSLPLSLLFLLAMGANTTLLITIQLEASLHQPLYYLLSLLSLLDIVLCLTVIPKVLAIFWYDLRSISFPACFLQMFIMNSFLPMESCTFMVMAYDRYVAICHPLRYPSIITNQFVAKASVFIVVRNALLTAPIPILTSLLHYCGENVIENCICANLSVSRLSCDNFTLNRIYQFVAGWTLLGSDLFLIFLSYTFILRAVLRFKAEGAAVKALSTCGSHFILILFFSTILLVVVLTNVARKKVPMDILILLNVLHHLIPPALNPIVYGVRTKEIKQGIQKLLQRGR
Chain of OR5A1 (Homo sapiens) (Q8NGJ0 whole entry): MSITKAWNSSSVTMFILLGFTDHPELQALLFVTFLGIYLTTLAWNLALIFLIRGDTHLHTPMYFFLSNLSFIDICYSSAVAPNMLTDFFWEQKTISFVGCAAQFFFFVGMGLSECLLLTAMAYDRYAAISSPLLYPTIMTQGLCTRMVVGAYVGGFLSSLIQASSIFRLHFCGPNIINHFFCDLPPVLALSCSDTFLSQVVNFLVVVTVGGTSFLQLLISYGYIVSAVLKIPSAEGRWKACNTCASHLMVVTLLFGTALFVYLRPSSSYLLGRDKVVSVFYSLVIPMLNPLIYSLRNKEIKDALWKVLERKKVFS
Chain of OR5AP2 (Homo sapiens) (Q8NGF4 whole entry): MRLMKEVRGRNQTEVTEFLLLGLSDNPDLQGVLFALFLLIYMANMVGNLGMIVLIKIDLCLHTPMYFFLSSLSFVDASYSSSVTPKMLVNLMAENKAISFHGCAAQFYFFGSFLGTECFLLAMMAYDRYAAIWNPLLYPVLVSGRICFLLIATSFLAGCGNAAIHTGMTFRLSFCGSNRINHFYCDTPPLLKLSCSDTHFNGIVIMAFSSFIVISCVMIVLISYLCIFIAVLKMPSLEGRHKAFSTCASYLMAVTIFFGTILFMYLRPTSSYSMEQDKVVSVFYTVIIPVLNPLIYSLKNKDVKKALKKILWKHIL
Chain of OR5B12 (Homo sapiens) (Q96R08 whole entry): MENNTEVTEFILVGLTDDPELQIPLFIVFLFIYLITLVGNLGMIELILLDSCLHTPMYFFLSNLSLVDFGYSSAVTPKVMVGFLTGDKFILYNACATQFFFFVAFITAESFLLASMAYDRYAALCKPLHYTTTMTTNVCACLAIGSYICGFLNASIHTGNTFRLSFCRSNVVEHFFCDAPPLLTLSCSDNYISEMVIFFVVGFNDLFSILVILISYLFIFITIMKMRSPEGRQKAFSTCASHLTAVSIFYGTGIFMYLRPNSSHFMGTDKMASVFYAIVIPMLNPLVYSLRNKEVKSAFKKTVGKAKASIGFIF
Chain of OR56B4 (Homo sapiens) (Q8NH76 whole entry): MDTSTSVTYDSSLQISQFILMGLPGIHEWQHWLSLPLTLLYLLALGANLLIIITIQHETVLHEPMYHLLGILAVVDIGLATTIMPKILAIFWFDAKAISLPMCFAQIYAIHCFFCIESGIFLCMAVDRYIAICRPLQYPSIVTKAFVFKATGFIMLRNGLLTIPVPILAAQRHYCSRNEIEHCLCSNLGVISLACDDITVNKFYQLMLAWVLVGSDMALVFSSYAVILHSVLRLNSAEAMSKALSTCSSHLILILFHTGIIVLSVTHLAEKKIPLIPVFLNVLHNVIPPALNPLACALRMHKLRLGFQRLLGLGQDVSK
Chain of OR56A3 (Homo sapiens) (Q8NH54 whole entry): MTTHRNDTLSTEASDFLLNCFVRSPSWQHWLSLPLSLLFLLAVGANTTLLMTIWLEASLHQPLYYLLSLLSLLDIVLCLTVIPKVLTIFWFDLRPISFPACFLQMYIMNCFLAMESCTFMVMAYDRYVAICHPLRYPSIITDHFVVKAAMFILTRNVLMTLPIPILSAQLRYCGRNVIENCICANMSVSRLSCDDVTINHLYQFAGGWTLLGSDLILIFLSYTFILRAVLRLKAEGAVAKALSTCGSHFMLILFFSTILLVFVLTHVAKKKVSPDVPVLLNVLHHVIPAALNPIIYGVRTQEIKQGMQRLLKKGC
Chain of OR5A1 D183N (as listed by the source, stated change not applied): as the sequence (Q8NGJ0 whole entry) above, with D183N counted along it
Chain of OR5AC1 (Homo sapiens) (P0C628 whole entry): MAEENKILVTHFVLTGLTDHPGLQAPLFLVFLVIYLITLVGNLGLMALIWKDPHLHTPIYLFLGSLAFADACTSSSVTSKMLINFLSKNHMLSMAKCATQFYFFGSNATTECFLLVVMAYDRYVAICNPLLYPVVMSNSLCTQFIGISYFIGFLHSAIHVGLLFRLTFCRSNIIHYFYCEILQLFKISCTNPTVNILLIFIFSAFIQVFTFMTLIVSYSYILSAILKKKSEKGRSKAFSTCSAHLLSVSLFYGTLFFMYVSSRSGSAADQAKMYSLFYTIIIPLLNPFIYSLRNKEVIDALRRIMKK
Chain of OR52Z1P (Homo sapiens) (P0C646 whole entry): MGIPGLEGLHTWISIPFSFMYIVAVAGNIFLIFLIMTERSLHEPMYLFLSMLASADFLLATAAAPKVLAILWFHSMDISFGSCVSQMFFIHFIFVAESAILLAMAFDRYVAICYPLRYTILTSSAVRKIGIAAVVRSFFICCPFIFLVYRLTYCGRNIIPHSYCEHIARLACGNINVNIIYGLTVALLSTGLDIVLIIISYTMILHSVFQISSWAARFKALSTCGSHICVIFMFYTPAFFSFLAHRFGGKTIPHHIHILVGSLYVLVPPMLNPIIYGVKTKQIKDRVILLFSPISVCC

CC(=O)c1cc(C(C)(C)C)cc2c1CCC2(C)C
inactive: [1]

Cc1c([N+](=O)[O-])c(C)c([N+](=O)[O-])c(C(C)(C)C)c1[N+](=O)[O-]
active: [1]
not listed: [20]
inactive: all other assays above

CC(=O)c1cc2c(cc1C)C(C)(C)C(C)CC2(C)C (stereo not given)
inactive: [1]

C=CCc1ccc(OC)cc1
inactive: [12]

O=CC=Cc1ccccc1
inactive: [12]

O=Cc1ccccc1
inactive: [12]

C=CCOC(=O)Cc1ccccc1
not listed: [2] | [5] | [11] | [14]
inactive: all other assays above
